A short description of data set [1]: Cytotoxicity against mouse peritoneal macrophages assessed as cell viability after 24 hrs by MTT assay. It counts as cell-based. More on the design: concentration or dose not given beside the values. To be noted: peritoneal macrophage cell. The procedure, abridged:
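Mouse peritoneal macrophages were plated at 2 × 10⁵ cells/well. After adherence, the medium was replaced with compound-containing medium for 24 h at 37 °C, 5% CO₂, with medium-plus-DMSO controls. Viability was read by MTT colorimetric assay.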

The subject of data set [2] is Leishmania major. The data set can be described thus: Antileishmanial activity against promastigote form of Leishmania major MRHO/IR/75/ER after 24 hrs by MTT assay. Format: functional, organism-based. A digest of the protocol: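 Early-log promastigotes (2 × 10⁶/mL) were incubated with serial drug dilutions for 24 h at 25 °C in phenol red-free RPMI 1640 with 10% FBS, 2 mM glutamine and antibiotics, pH ~7.2. MTT at 0.5 mg/mL was added for 4 h at 37 °C, formazan was dissolved in DMSO and read at 492 nm. Controls received medium plus DMSO. IC₅₀ came from linear regression over ≥2 independent triplicate experiments, given as mean ± SD.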
For orientation: Tetrazolium assays rely on reduction of a dye to a coloured formazan, in cell work by metabolically active cells.

For data set [3], the system named is Leishmania major. The data set is described as follows: Antileishmanial activity against amastigote form of Leishmania major MRHO/IR/75/ER in mouse peritoneal macrophages assessed as decrease in infectivity index after 24 hrs. It counts as functional, organism-based. A digest of the protocol: (§1)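 Mouse peritoneal macrophages were seeded on glass coverslips at 1 × 10⁶ per well, and non-adherent cells were washed off after 1 h. Stationary-phase promastigotes were added at 3 per macrophage for 2 h at 37 °C in CO₂, then unbound parasites were washed away. Cells got drug-containing medium for 24 h and were then methanol-fixed and Giemsa-stained, counting 60 cells per well. Infectivity index = % infected macrophages × mean amastigotes per infected cell. Two sets of experiments were run.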

In data set [4] the test system is Leishmania major. The data set can be described thus: Antileishmanial activity against amastigote form of Leishmania major MRHO/IR/75/ER in mouse peritoneal macrophages assessed as decrease in macrophage infectivity after 24 hrs. It counts as functional, organism-based. A digest of the protocol: as §1
Data set [5] has as its system Leishmania major. The data set can be described thus: Antileishmanial activity against amastigote form of Leishmania major MRHO/IR/75/ER in mouse peritoneal macrophages assessed as decrease in number of amastigotes per macrophage after 24 hrs. It counts as functional, organism-based. A digest of the protocol: as §1
Setting [6] is: Leishmania major, MRHO/IR/75/ER, 24 h.

Drawing on ChEMBL document CHEMBL1137676, “Nitroimidazolyl-1,3,4-thiadiazole-based anti-leishmanial agents: synthesis and in vitro biological evaluation” (Eur J Med Chem, 2009), this text covers Activity and IC50 for 8 compounds.

Active and inactive are the calls of the source. The calls are words filed in the database; no cut-off is given here.

As for `Cn1c([N+](=O)[O-])cnc1-c1nnc(N2CCN(C(=O)c3ccccc3Cl)CC2)s1`, the Activity entry in data set [1] is “Non-toxic”. Also, in the data set on Leishmania major [2] (setting [6]), inhibition was half-maximal at 20.3 µM (IC50).
As for `Cn1c([N+](=O)[O-])cnc1-c1nnc(N2CCN(C(=O)c3ccc(Cl)cc3)CC2)s1`, the Activity entry in data set [1] is given as “Non-toxic”. Moreover, the IC50 (in general, the midpoint of a concentration-inhibition curve) in the data set on Leishmania major [2] (setting [6]) is 42.9 µM.
With `Cn1c([N+](=O)[O-])cnc1-c1nnc(N2CCN(C(=O)c3ccc(Cl)s3)CC2)s1`, the outcome in the data set with Leishmania major [3], in the data set with Leishmania major [4] and in the data set on Leishmania major [5] was Active. For the same compound, the Activity entry in data set [1] is on record as “Non-toxic”. This compound also yielded an IC50 in the data set on Leishmania major [2] (setting [6]) of 9.35 µM.
Consider `Cn1c([N+](=O)[O-])cnc1-c1nnc(N2CCN(C(=O)c3cccc(Cl)c3)CC2)s1`, for which, in data set [1], the Activity entry is recorded as “Non-toxic”. For the same compound, the midpoint of inhibition in the data set on Leishmania major [2] (setting [6]), the IC50, lay at 17.9 µM.
MEGLUMINE ANTIMONATE: the Activity in data set [1] was found to be 40%. Half-maximal inhibition with Leishmania major [2] (IC50) required 82 µM.
`Cn1c([N+](=O)[O-])cnc1-c1nnc(N2CCN(C(=O)c3ccc(Br)s3)CC2)s1`: the Activity result in data set [1] is given as “Non-toxic”. Besides, half-maximal inhibition in the data set with Leishmania major [2] (setting [6]) (IC50) was put at 16 µM.
With `Cn1c([N+](=O)[O-])cnc1-c1nnc(N2CCN(C(=O)c3cccs3)CC2)s1`, the Activity result in data set [1] is given as “Non-toxic”. For the same compound, the half-maximal inhibitory concentration (IC50) with Leishmania major [2] (setting [6]) worked out at 25.6 µM.
For the compound `Cn1c([N+](=O)[O-])cnc1-c1nnc(N2CCN(C(=O)c3ccccc3)CC2)s1`, the outcome in the data set on Leishmania major [3], with Leishmania major [4] and in the data set on Leishmania major [5] was Active. The Activity entry in data set [1] is recorded as “Non-toxic”. The IC50 with Leishmania major [2] (setting [6]) was found to be 10.4 µM.
